{
  "source": "ChEMBL document CHEMBL1275592",
  "about": "“AmpN-AmpG operon is essential for expression of L1 and L2 beta-lactamases in Stenotrophomonas maltophilia” (2010)",
  "assay_type_in_all_cases": "functional",
  "key": {"[1]": {"system": "Stenotrophomonas maltophilia", "assay": "Antimicrobial activity against Stenotrophomonas maltophilia KJN1 harboring ampN with xylE-Gmomega cassette insertion by agar dilution method", "how_it_was_run": "(§1)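 MICs were determined in triplicate by standard 2-fold serial agar dilution, following CLSI guidelines.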"}, "[2]": {"system": "Stenotrophomonas maltophilia", "assay": "Antimicrobial activity against Stenotrophomonas maltophilia KJN2 harboring pRK415 plasmid and ampN with xylE-Gmomega cassette insertion by agar dilution method", "how_it_was_run": "as §1"}, "[3]": {"system": "Stenotrophomonas maltophilia", "assay": "Antimicrobial activity against Stenotrophomonas maltophilia KJ by agar dilution method", "how_it_was_run": "as §1"}, "[4]": {"system": "Stenotrophomonas maltophilia", "assay": "Antimicrobial activity against Stenotrophomonas maltophilia KJN2 harboring pRK-NG plasmid and ampN with xylE-Gmomega cassette insertion by agar dilution method", "how_it_was_run": "as §1"}, "[5]": {"system": "Stenotrophomonas maltophilia", "assay": "Antimicrobial activity against Stenotrophomonas maltophilia KJN2 harboring pRK-G plasmid and ampN with xylE-Gmomega cassette insertion by agar dilution method", "how_it_was_run": "as §1"}, "[6]": {"system": "Stenotrophomonas maltophilia", "assay": "Antimicrobial activity against Stenotrophomonas maltophilia KJ harboring pRK415 plasmid by agar dilution method", "how_it_was_run": "as §1"}, "[7]": {"system": "Stenotrophomonas maltophilia", "assay": "Antimicrobial activity against ampN deficient Stenotrophomonas maltophilia KJ harboring ampG with xylE-Gmomega cassette insertion by agar dilution method", "how_it_was_run": "as §1"}, "[8]": {"system": "Stenotrophomonas maltophilia", "assay": "Antimicrobial activity against ampN deficient Stenotrophomonas maltophilia KJ by agar dilution method", "how_it_was_run": "as §1"}, "[9]": {"system": "Stenotrophomonas maltophilia", "assay": "Antimicrobial activity against Stenotrophomonas maltophilia KJG harboring ampG with xylE-Gmomega cassette insertion by agar dilution method", "how_it_was_run": "as §1"}, "[10]": {"system": "Stenotrophomonas maltophilia", "assay": "Antimicrobial activity against Stenotrophomonas maltophilia KJN2 harboring pRK-EcG plasmid and ampN with xylE-Gmomega cassette insertion by agar dilution method", "how_it_was_run": "as §1"}, "[11]": {"system": "Stenotrophomonas maltophilia", "assay": "Antimicrobial activity against Stenotrophomonas maltophilia KJN2 harboring ampN with xylE-Gmomega cassette insertion by agar dilution method", "how_it_was_run": "as §1"}, "[12]": {"system": "Stenotrophomonas maltophilia", "assay": "Antimicrobial activity against Stenotrophomonas maltophilia KJ harboring pRK-NG plasmid by agar dilution method", "how_it_was_run": "as §1"}, "[13]": {"system": "Stenotrophomonas maltophilia", "assay": "Antimicrobial activity against Stenotrophomonas maltophilia KJN1 harboring ampN with xylE-Gmomega cassette insertion by Etest", "how_it_was_run": "(§2)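 Imipenem and meropenem MICs were read from Etest strips, following the manufacturer's instructions.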"}, "[14]": {"system": "Stenotrophomonas maltophilia", "assay": "Antimicrobial activity against Stenotrophomonas maltophilia KJ by Etest", "how_it_was_run": "as §2"}, "[15]": {"system": "Stenotrophomonas maltophilia", "assay": "Antimicrobial activity against ampN deficient Stenotrophomonas maltophilia KJ by Etest", "how_it_was_run": "as §2"}, "[16]": {"system": "Stenotrophomonas maltophilia", "assay": "Antimicrobial activity against Stenotrophomonas maltophilia KJN2 harboring pRK-NG plasmid and ampN with xylE-Gmomega cassette insertion by Etest", "how_it_was_run": "as §2"}, "[17]": {"system": "Stenotrophomonas maltophilia", "assay": "Antimicrobial activity against Stenotrophomonas maltophilia KJN2 harboring ampN with xylE-Gmomega cassette insertion by Etest", "how_it_was_run": "as §2"}, "[18]": {"system": "Stenotrophomonas maltophilia", "assay": "Antimicrobial activity against Stenotrophomonas maltophilia KJN2 harboring pRK415 plasmid and ampN with xylE-Gmomega cassette insertion by Etest", "how_it_was_run": "as §2"}, "[19]": {"system": "Stenotrophomonas maltophilia", "assay": "Antimicrobial activity against Stenotrophomonas maltophilia KJN2 harboring pRK-G plasmid and ampN with xylE-Gmomega cassette insertion by Etest", "how_it_was_run": "as §2"}, "[20]": {"system": "Stenotrophomonas maltophilia", "assay": "Antimicrobial activity against Stenotrophomonas maltophilia KJN2 harboring pRK-EcG plasmid and ampN with xylE-Gmomega cassette insertion by Etest", "how_it_was_run": "as §2"}, "[21]": {"system": "Stenotrophomonas maltophilia", "assay": "Antimicrobial activity against ampN deficient Stenotrophomonas maltophilia KJ harboring ampG with xylE-Gmomega cassette insertion by Etest", "how_it_was_run": "as §2"}, "[22]": {"system": "Stenotrophomonas maltophilia", "assay": "Antimicrobial activity against Stenotrophomonas maltophilia KJG harboring ampG with xylE-Gmomega cassette insertion by Etest", "how_it_was_run": "as §2"}},
  "data": [
    {"smiles": "CCN1CCN(C(=O)N[C@@H](C(=O)N[C@@H]2C(=O)N3[C@@H]2SC(C)(C)[C@@H]3C(=O)O)c2ccccc2)C(=O)C1=O", "note": "[PIPERACILLIN]", "values": [
      {"measurement": "MIC", "setting": "[1]", "value": 32, "unit": "µg/mL"},
      {"measurement": "MIC", "setting": "[2]", "value": 16, "unit": "µg/mL"},
      {"measurement": "MIC", "setting": "[3]", "value": 1020, "unit": "µg/mL"},
      {"measurement": "MIC", "setting": "[4]", "value": 1020, "unit": "µg/mL"},
      {"measurement": "MIC", "setting": "[5]", "value": 32, "unit": "µg/mL"},
      {"measurement": "MIC", "setting": "[6]", "value": 1020, "unit": "µg/mL"},
      {"measurement": "MIC", "setting": "[7]", "value": 16, "unit": "µg/mL"},
      {"measurement": "MIC", "setting": "[8]", "value": 32, "unit": "µg/mL"},
      {"measurement": "MIC", "setting": "[9]", "value": 32, "unit": "µg/mL"},
      {"measurement": "MIC", "setting": "[10]", "value": 512, "unit": "µg/mL"},
      {"measurement": "MIC", "setting": "[11]", "value": 16, "unit": "µg/mL"},
      {"measurement": "MIC", "setting": "[12]", "value": 1020, "unit": "µg/mL"}
    ]},
    {"smiles": "C[C@H]1[C@H](NC(=O)/C(=N\\OC(C)(C)C(=O)O)c2csc(N)n2)C(=O)N1S(=O)(=O)O", "note": "[AZTREONAM]", "values": [
      {"measurement": "MIC", "setting": "[1]", "value": 32, "unit": "µg/mL"},
      {"measurement": "MIC", "setting": "[2]", "value": 16, "unit": "µg/mL"},
      {"measurement": "MIC", "setting": "[3]", "value": "> 1020", "unit": "µg/mL"},
      {"measurement": "MIC", "setting": "[4]", "value": "> 1020", "unit": "µg/mL"},
      {"measurement": "MIC", "setting": "[5]", "value": 32, "unit": "µg/mL"},
      {"measurement": "MIC", "setting": "[6]", "value": "> 1020", "unit": "µg/mL"},
      {"measurement": "MIC", "setting": "[7]", "value": 16, "unit": "µg/mL"},
      {"measurement": "MIC", "setting": "[8]", "value": 32, "unit": "µg/mL"},
      {"measurement": "MIC", "setting": "[9]", "value": 16, "unit": "µg/mL"},
      {"measurement": "MIC", "setting": "[10]", "value": "> 1020", "unit": "µg/mL"},
      {"measurement": "MIC", "setting": "[11]", "value": 16, "unit": "µg/mL"},
      {"measurement": "MIC", "setting": "[12]", "value": "> 1020", "unit": "µg/mL"}
    ]},
    {"smiles": "C[C@@H](O)[C@H]1C(=O)N2C(C(=O)O)=C(SCCNC=N)C[C@H]12", "note": "[IMIPENEM ANHYDROUS]", "values": [
      {"measurement": "MIC", "setting": "[13]", "value": 4, "unit": "µg/mL"},
      {"measurement": "MIC", "setting": "[14]", "value": "> 32", "unit": "µg/mL"},
      {"measurement": "MIC", "setting": "[15]", "value": 4, "unit": "µg/mL"},
      {"measurement": "MIC", "setting": "[16]", "value": "> 32", "unit": "µg/mL"},
      {"measurement": "MIC", "setting": "[17]", "value": 2, "unit": "µg/mL"},
      {"measurement": "MIC", "setting": "[18]", "value": 1.5, "unit": "µg/mL"},
      {"measurement": "MIC", "setting": "[19]", "value": 3, "unit": "µg/mL"},
      {"measurement": "MIC", "setting": "[20]", "value": "> 32", "unit": "µg/mL"},
      {"measurement": "MIC", "setting": "[21]", "value": 2, "unit": "µg/mL"},
      {"measurement": "MIC", "setting": "[22]", "value": 2, "unit": "µg/mL"}
    ]},
    {"smiles": "CC1(C)S[C@@H]2[C@H](NC(=O)C(C(=O)O)c3ccccc3)C(=O)N2[C@H]1C(=O)O", "note": "(stereo partly specified) [CARBENICILLIN]", "values": [
      {"measurement": "MIC", "setting": "[1]", "value": 8, "unit": "µg/mL"},
      {"measurement": "MIC", "setting": "[2]", "value": 4, "unit": "µg/mL"},
      {"measurement": "MIC", "setting": "[3]", "value": 1020, "unit": "µg/mL"},
      {"measurement": "MIC", "setting": "[4]", "value": 1020, "unit": "µg/mL"},
      {"measurement": "MIC", "setting": "[5]", "value": 4, "unit": "µg/mL"},
      {"measurement": "MIC", "setting": "[6]", "value": 1020, "unit": "µg/mL"},
      {"measurement": "MIC", "setting": "[7]", "value": 2, "unit": "µg/mL"},
      {"measurement": "MIC", "setting": "[8]", "value": 4, "unit": "µg/mL"},
      {"measurement": "MIC", "setting": "[9]", "value": 2, "unit": "µg/mL"},
      {"measurement": "MIC", "setting": "[10]", "value": 512, "unit": "µg/mL"},
      {"measurement": "MIC", "setting": "[11]", "value": 2, "unit": "µg/mL"},
      {"measurement": "MIC", "setting": "[12]", "value": 1020, "unit": "µg/mL"}
    ]}
  ]
}
